# Results published in ChEMBL document CHEMBL3232844, “Synthesis and structure activity relationships of schweinfurthin indoles” (2014).
# Experiments:
# Assay type in all cases: functional
# SK-MEL-28 = experiment: Cytotoxicity against human SK-MEL-28 cells; settings: for CC50: read-out: pLC50 (the source's name) (converted); for TGI: read-out: pTGI (converted)
# Method in brief: (§1)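 Tested in a 60-cell-line human tumor panel screen; the read-out is growth inhibition, reported as GI50 for each cell line.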
# RPMI-8226 = experiment: Cytotoxicity against human RPMI8226 cells; method in brief: as §1
# SW-620 = experiment: Cytotoxicity against human SW620 cells; settings: for CC50: read-out: pLC50 (the source's name) (converted)
# Method in brief: (§2)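 Cell line run as part of the 60-cell-line screening panel; growth inhibition was reported as a GI50 for each line.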
# Malme-3M = experiment: Cytotoxicity against human MALME-3M cells; method in brief: as §1
# [1] = Cytotoxicity against human HCT15 cells; settings: for GI50: HCT-15; for CC50: HCT-15, read-out: pLC50 (the source's name) (converted); for TGI: HCT-15, read-out: pTGI (converted); method in brief: as §1
# LOX IMVI = experiment: Cytotoxicity against human LOXIMVI cells; settings: for CC50: read-out: pLC50 (the source's name) (converted); for TGI: read-out: pTGI (converted); method in brief: as §1
# [2] = Cytotoxicity against human OVCAR4 cells; settings: for GI50: OVCAR-4; for CC50: OVCAR-4, read-out: pLC50 (the source's name) (converted); for TGI: OVCAR-4, read-out: pTGI (converted); method in brief: as §1
# A549 = experiment: Cytotoxicity against human A549 cells; settings: for CC50: read-out: pLC50 (the source's name) (converted); for TGI: read-out: pTGI (converted); method in brief: as §1
# NCI-H522 = experiment: Cytotoxicity against human NCI-H522 cells; method in brief: as §1
# CAKI-1 = experiment: Cytotoxicity against human Caki1 cells; settings: for TGI: read-out: pTGI (converted); method in brief: as §1
# HOP-62 = experiment: Cytotoxicity against human HOP62 cells; settings: for CC50: read-out: pLC50 (the source's name) (converted); for TGI: read-out: pTGI (converted); method in brief: as §1
# IGROV-1 = experiment: Cytotoxicity against human IGROV1 cells; settings: for CC50: read-out: pLC50 (the source's name) (converted); for TGI: read-out: pTGI (converted); method in brief: as §1
# HCT-116 = experiment: Cytotoxicity against human HCT116 cells; settings: for CC50: read-out: pLC50 (the source's name) (converted); for TGI: read-out: pTGI (converted); method in brief: as §1
# TK-10 = experiment: Cytotoxicity against human TK10 cells; settings: for TGI: read-out: pTGI (converted); method in brief: as §2
# COLO 205 = experiment: Cytotoxicity against human COLO205 cells; settings: for CC50: read-out: pLC50 (the source's name) (converted); for TGI: read-out: pTGI (converted); method in brief: as §1
# HOP-92 = experiment: Cytotoxicity against human HOP92 cells; settings: for CC50: read-out: pLC50 (the source's name) (converted); for TGI: read-out: pTGI (converted); method in brief: as §1
# [3] = Cytotoxicity against human Hs578T cells; settings: Hs-578T; for TGI: read-out: pTGI (converted); method in brief: as §1
# [4] = read-out: pLC50 (the source's name) (converted)
smiles,measurement,setting,value
CC1(C)[C@H](O)CC[C@@]2(C)Oc3c(O)cc(/C=C/c4cc(O)c5cc[nH]c5c4)cc3C[C@H]12,GI50,SK-MEL-28,6.17 µM
same,CC50,SK-MEL-28,> 100 µM
same,TGI,SK-MEL-28,> 100 µM
same,GI50,RPMI-8226,0.0158 µM
same,CC50,RPMI-8226; [4],11.5 µM
same,TGI,RPMI-8226; read-out: pTGI (converted),0.0661 µM
same,GI50,SW-620,0.214 µM
same,CC50,SW-620,6.46 µM
same,TGI,SW-620; read-out: pTGI (converted),1.35 µM
same,GI50,Malme-3M,3.02 µM
same,CC50,Malme-3M; [4],60.3 µM
same,TGI,Malme-3M; read-out: pTGI (converted),17 µM
same,GI50,[1],0.832 µM
same,CC50,[1],> 100 µM
same,TGI,[1],38 µM
same,GI50,LOX IMVI,0.178 µM
same,CC50,LOX IMVI,5.62 µM
same,TGI,LOX IMVI,1.58 µM
same,GI50,[2],5.01 µM
same,CC50,[2],91.2 µM
same,TGI,[2],42.7 µM
same,GI50,A549,1 µM
same,CC50,A549,55 µM
same,TGI,A549,8.32 µM
same,GI50,NCI-H522,1.07 µM
same,CC50,NCI-H522; [4],38 µM
same,TGI,NCI-H522; read-out: pTGI (converted),6.92 µM
same,GI50,CAKI-1,0.12 µM
same,LC50,CAKI-1,15.1 µM
same,TGI,CAKI-1,0.676 µM
same,GI50,HOP-62,0.631 µM
same,CC50,HOP-62,> 100 µM
same,TGI,HOP-62,7.08 µM
same,GI50,IGROV-1,2.51 µM
same,CC50,IGROV-1,97.7 µM
same,TGI,IGROV-1,22.9 µM
same,GI50,HCT-116,0.617 µM
same,CC50,HCT-116,8.13 µM
same,TGI,HCT-116,2.45 µM
same,GI50,TK-10,3.55 µM
same,LC50,TK-10,> 100 µM
same,TGI,TK-10,34.7 µM
same,GI50,COLO 205,2.19 µM
same,CC50,COLO 205,11.7 µM
same,TGI,COLO 205,4.79 µM
same,GI50,HOP-92,0.501 µM
same,CC50,HOP-92,> 100 µM
same,TGI,HOP-92,5.5 µM
same,GI50,[3],0.01 µM
same,LC50,[3],> 100 µM
same,TGI,[3],0.427 µM
COc1cc(/C=C/c2cc(O)c3c(c2)C[C@@H]2C(C)(C)[C@H](O)CC[C@@]2(C)O3)cc2c1ccn2C,GI50,SK-MEL-28,0.145 µM
same,CC50,SK-MEL-28,45.7 µM
same,TGI,SK-MEL-28,17.4 µM
same,CC50,SW-620,18.6 µM
same,GI50,[1],2.95 µM
same,CC50,[1],33.9 µM
same,TGI,[1],6.76 µM
same,GI50,LOX IMVI,0.123 µM
same,CC50,LOX IMVI,26.9 µM
same,TGI,LOX IMVI,4.57 µM
same,GI50,[2],8.51 µM
same,CC50,[2],56.2 µM
same,TGI,[2],24 µM
same,GI50,A549,9.55 µM
same,CC50,A549,58.9 µM
same,TGI,A549,23.4 µM
same,GI50,NCI-H522,5.89 µM
same,GI50,CAKI-1,0.479 µM
same,LC50,CAKI-1,89.1 µM
same,TGI,CAKI-1,9.12 µM
same,GI50,HOP-62,0.0759 µM
same,CC50,HOP-62,26.9 µM
same,TGI,HOP-62,4.68 µM
same,GI50,IGROV-1,10.7 µM
same,CC50,IGROV-1,89.1 µM
same,TGI,IGROV-1,25.7 µM
same,GI50,HCT-116,0.407 µM
same,CC50,HCT-116,35.5 µM
same,TGI,HCT-116,13.5 µM
same,GI50,TK-10,9.77 µM
same,LC50,TK-10,63.1 µM
same,TGI,TK-10,25.1 µM
same,GI50,COLO 205,5.62 µM
same,CC50,COLO 205,42.7 µM
same,TGI,COLO 205,17.8 µM
same,GI50,HOP-92,0.955 µM
same,CC50,HOP-92,89.1 µM
same,TGI,HOP-92,12.6 µM
same,GI50,[3],0.0229 µM
same,LC50,[3],89.1 µM
same,TGI,[3],3.55 µM
